Reference: ChEMBL document CHEMBL4765459, “Synthesis and bioactivity of phenyl substituted furan and oxazole carboxylic acid derivatives as potential PDE4 inhibitors” (Eur J Med Chem, 2020)
pIC50: −log10 of the molar value.

Experiments:
Homo sapiens = species on record: Homo sapiens; assay: Selectivity ratio of IC50 for inhibition of human U937 cells derived PDE4D to inhibition of human U937 cells derived PDE4B
[1] = target: T1, 3',5'-cyclic-AMP phosphodiesterase 4B (Homo sapiens, UniProt Q07343); assay: Inhibition of human U-937 cells derived PDE4B using [3H] cAMP as substrate measured after 30 mins
Summary of the method: (§1)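 Enzyme from human monocyte-derived U937 cells, stored at −20 °C and diluted in triple-distilled water containing BSA. Substrate was [3H]cAMP (300,000 dpm/assay) in 100 mmol/L Tris-HCl pH 8.0 with 5 mmol/L EGTA. Compound added in DMSO. Incubation 30 min at 30 °C. Duplicates run at several compound concentrations.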

[2] = target: 3',5'-cyclic-AMP phosphodiesterase 4D (Homo sapiens, UniProt Q08499); assay: Inhibition of human U-937 cells derived PDE4D using [3H] cAMP as substrate measured after 30 mins; summary of the method: as §1
[3] = target: T1, 3',5'-cyclic-AMP phosphodiesterase 4B; assay: Inhibition of PDE4B in human PBMC assessed as reduction in LPS-induced TNFalpha release preincubated for 30 mins followed by LPS stimulation and measured after 18 hrs by TR-FRET assay
Summary of the method: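 Human PBMCs from buffy coats, blood first diluted 1:1 with saline, isolated on Lymphoprep. Compound pre-incubation 30 min, then LPS stimulation for 18 h. IC50 reported.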

Mus musculus = assay: Antiinflammatory activity in LPS induced Swiss albino mouse model of sepsis assessed as inhibition of TNFalpha production at 10 mg/kg, po preincubated for 30 mins followed by LPS stimulation and measured after 90 mins by ELISA relative to control; assay type: functional; conditions: 2 h, time 120 min
Summary of the method: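 Female Swiss albino mice, weight-matched, n = 6 per group, fasted 20 h with water available. Oral dosing in 0.5% Tween 80 / 0.25% sodium carboxymethylcellulose, with vehicle-only controls. 500 µg E. coli LPS (B4) in phosphate buffer given i.p. 30 min later. Retro-orbital bleed 90 min after LPS. Serum spun 4000 rpm for 20 min, held at 4 °C overnight, then TNF-α measured by mouse ELISA kit.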

Rattus norvegicus = assay: Antiinflammatory activity in LPS induced Sprague-Dawley rat model of asthma and COPD assessed as inhibition of neutrophilia at 10 mg/kg, po preincubated for 30 mins followed by LPS stimulation and measured after 6 hrs relative to control; assay type: functional; conditions: time 6.5 hrs
Summary of the method: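 Male Sprague Dawley rats, acclimatized one week and randomized by body weight, n = 6 per group. Compound given orally, suspended in 0.25% sodium carboxymethylcellulose, half an hour before LPS exposure. Bronchoalveolar lavage done 6 h after LPS. Total cell count and differential leukocyte count compared with control.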

Chain of 3',5'-cyclic-AMP phosphodiesterase 4D (Q08499 whole entry): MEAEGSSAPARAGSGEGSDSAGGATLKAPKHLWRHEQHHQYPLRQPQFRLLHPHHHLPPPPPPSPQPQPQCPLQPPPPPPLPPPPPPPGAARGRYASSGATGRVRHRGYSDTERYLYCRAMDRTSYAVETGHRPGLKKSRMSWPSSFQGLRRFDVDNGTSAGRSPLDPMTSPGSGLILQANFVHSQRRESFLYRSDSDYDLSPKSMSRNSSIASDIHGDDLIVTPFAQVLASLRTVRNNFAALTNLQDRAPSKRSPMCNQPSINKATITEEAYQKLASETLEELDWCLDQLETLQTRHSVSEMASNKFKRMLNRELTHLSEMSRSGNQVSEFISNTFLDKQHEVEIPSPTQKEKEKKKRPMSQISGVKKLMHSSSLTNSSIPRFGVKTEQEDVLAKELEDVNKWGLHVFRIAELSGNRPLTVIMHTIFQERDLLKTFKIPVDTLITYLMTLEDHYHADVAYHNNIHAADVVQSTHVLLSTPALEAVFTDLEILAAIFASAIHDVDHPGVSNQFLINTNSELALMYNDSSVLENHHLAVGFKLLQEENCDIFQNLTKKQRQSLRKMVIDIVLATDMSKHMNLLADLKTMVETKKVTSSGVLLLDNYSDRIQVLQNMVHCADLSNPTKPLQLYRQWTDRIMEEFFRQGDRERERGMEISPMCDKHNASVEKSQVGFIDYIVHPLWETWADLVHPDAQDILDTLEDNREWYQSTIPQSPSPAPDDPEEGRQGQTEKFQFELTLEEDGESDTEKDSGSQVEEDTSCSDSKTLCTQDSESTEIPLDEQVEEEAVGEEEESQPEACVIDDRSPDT
T1 sequence (Q07343 whole entry): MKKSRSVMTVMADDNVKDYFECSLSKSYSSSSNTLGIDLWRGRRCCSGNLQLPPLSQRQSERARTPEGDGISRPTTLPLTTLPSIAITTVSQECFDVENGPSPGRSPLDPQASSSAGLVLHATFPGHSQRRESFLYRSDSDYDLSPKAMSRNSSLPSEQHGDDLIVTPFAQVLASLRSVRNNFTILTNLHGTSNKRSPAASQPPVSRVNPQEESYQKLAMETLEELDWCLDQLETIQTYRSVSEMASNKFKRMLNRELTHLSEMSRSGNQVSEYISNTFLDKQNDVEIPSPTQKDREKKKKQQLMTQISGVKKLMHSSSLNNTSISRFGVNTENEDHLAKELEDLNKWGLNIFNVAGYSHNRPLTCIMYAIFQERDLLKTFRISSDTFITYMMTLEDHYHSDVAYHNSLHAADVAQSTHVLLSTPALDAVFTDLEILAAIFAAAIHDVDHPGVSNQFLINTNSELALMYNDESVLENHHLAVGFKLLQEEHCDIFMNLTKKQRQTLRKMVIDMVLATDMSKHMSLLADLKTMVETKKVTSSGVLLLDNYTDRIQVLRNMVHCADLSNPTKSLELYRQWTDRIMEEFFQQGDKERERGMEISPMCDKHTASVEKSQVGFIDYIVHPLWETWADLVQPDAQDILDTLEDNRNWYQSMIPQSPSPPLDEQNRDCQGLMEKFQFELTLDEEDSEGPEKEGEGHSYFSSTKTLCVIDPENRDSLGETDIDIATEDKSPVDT

Row | Compound | Ratio IC50 (Homo sapiens) | pIC50 [1] | pIC50 [2] | pIC50 [3] | inhibition in vivo at 10 mg/kg (Mus musculus) | inhibition in vivo at 10 mg/kg (Rattus norvegicus)
1 | COc1ccc(-c2ccc(CN3CCS/C3=N/C#N)o2)cc1 | 3.42 | 5.02 | 4.48 | 4.43 | 31.2% | 28.7%
2 | COc1ccc(-c2ccc(C(=O)N3CCS/C3=N/C#N)o2)cc1 | 6.68 | 5.55 | 4.73 | 4.82 | 40.5% | 33.8%
3 | N#C/N=C1/SCCN1Cc1ccc(-c2cccc(F)c2)o1 | – | 4.22 | – | 4.05 | – | –
4 | N#C/N=C1/SCCN1Cc1ccc(-c2c(F)cccc2F)o1 | 3.49 | 4.34 | 3.80 | 4.08 | – | –
5 | Cc1ccc(-c2ccc(C(=O)N3CCS/C3=N/C#N)o2)cc1 | 4.34 | 4.90 | 4.27 | 4.38 | – | –
6 | N#C/N=C1/SCCN1Cc1ccc(-c2ccc(Br)cc2)o1 | – | 4.28 | – | 3.81 | – | –
7 | Cc1ccc(-c2ccc(CN3CCS/C3=N/C#N)o2)cc1 | 6.04 | 4.70 | 3.92 | 4.27 | – | –
8 | COc1ccc(C2CNC(=O)C2)cc1OC1CCCC1 (stereo not drawn) [ROLIPRAM] | – | – | – | – | 45.3% | 36.8%
9 | N#C/N=C1/SCCN1Cc1ccc(-c2ccccc2)o1 | – | 3.79 | – | 3.70 | – | –
10 | N#C/N=C1/SCCN1C(=O)c1ccc(-c2ccc(Br)cc2)o1 | – | 4.30 | – | 3.86 | – | –
11 | N#C/N=C1/SCCN1Cc1ccc(-c2ccc(Cl)cc2)o1 | 3.71 | 4.80 | 4.23 | 4.35 | – | –
12 | N#C/N=C1/SCCN1Cc1ccc(-c2cccc(Cl)c2)o1 | – | 4.20 | – | 4.05 | – | –
13 | N#C/N=C1/SCCN1Cc1ccc(-c2ccccc2Cl)o1 | – | 3.99 | – | 3.83 | – | –
14 | N#C/N=C1/SCCN1Cc1ccc(-c2ccc(F)cc2)o1 | 5.85 | 4.72 | 3.96 | 4.34 | – | –

Further lines, with some results ahead:

Row | Ratio IC50 (Homo sapiens) | pIC50 [1] | pIC50 [2] | pIC50 [3] | Compound | inhibition in vivo at 10 mg/kg (Mus musculus) | inhibition in vivo at 10 mg/kg (Rattus norvegicus)
15 | – | 4.20 | – | 3.91 | N#C/N=C1/SCCN1C(=O)c1ccc(-c2ccccc2Cl)o1 | – | –
16 | 5.66 | 4.74 | 3.99 | 4.20 | N#C/N=C1/SCCN1C(=O)c1coc(-c2cccc(Cl)c2)n1 | – | –
17 | – | 4.28 | – | 4.03 | N#C/N=C1/SCCN1C(=O)c1coc(-c2ccccc2F)n1 | – | –
18 | 4 | 5.18 | 4.58 | 4.45 | N#C/N=C1/SCCN1C(=O)c1ccc(-c2ccc(Cl)cc2)o1 | – | –
19 | 7.27 | 5.04 | 4.17 | 4.45 | Cc1ccc(-c2nc(C(=O)N3CCS/C3=N/C#N)co2)cc1 | – | –
20 | – | 4.39 | – | 3.99 | N#C/N=C1/SCCN1C(=O)c1coc(-c2ccccc2Cl)n1 | – | –
21 | 4.01 | 4.66 | 4.05 | 4.22 | N#C/N=C1/SCCN1C(=O)c1ccc(-c2c(F)cccc2F)o1 | – | –
22 | – | 4.56 | – | 4.19 | N#C/N=C1/SCCN1C(=O)c1coc(-c2cccc(F)c2)n1 | – | –
23 | – | 4.07 | – | 3.92 | N#C/N=C1/SCCN1Cc1ccc(-c2ccccc2F)o1 | – | –
24 | – | 4.20 | – | 3.96 | N#C/N=C1/SCCN1C(=O)c1ccc(-c2ccccc2F)o1 | – | –
25 | 7.44 | 5.44 | 4.57 | 4.57 | N#C/N=C1/SCCN1C(=O)c1coc(-c2ccc(Cl)cc2)n1 | – | –
26 | 4.93 | 4.95 | 4.25 | 4.53 | N#C/N=C1/SCCN1C(=O)c1ccc(-c2ccc(F)cc2)o1 | – | –
27 | 6.75 | 5.17 | 4.34 | 4.66 | N#C/N=C1/SCCN1C(=O)c1coc(-c2ccc(F)cc2)n1 | – | –
28 | – | 4.15 | – | 3.85 | N#C/N=C1/SCCN1C(=O)c1coc(-c2ccccc2)n1 | – | –
29 | – | 4.33 | – | 3.88 | N#C/N=C1/SCCN1C(=O)c1coc(-c2ccc(Br)cc2)n1 | – | –
30 | 11.2 | 5.85 | 4.80 | 4.93 | COc1ccc(-c2nc(C(=O)N3CCS/C3=N/C#N)co2)cc1 | 52.6% | 42.1%
31 | 6.06 | 4.79 | 4.01 | 4.31 | N#C/N=C1/SCCN1C(=O)c1coc(-c2c(F)cccc2F)n1 | – | –
32 | 3.39 | 4.53 | 4.00 | 4.13 | N#C/N=C1/SCCN1C(=O)c1ccc(-c2cccc(Cl)c2)o1 | – | –
33 | – | 4.42 | – | 4.14 | N#C/N=C1/SCCN1C(=O)c1ccc(-c2cccc(F)c2)o1 | – | –
34 | – | 3.95 | – | 3.77 | N#C/N=C1/SCCN1C(=O)c1ccc(-c2ccccc2)o1 | – | –
